21 compounds from ChEMBL document CHEMBL1143105, “Potent and selective small molecule NS3 serine protease inhibitors of Hepatitis C virus with dichlorocyclopropylproline as P2 residue” (Bioorg Med Chem, 2008) can be followed below.

A short description of data set [1]: Inhibition of hepatitis C virus NS3 serine protease. Also noted: species or system Hepacivirus hominis.
For another data set, the system named is Hepatitis C virus. As to the kind of experiment: Antiviral activity in hepatitis C virus by cell based replicon assay. The format is functional, organism-based, Hepacivirus hominis.
Data set [2] is described as follows: AUC in rat at 10 mg/kg, po. The class given is ADME, organism-based. Also noted: dose 10 mg/kg, route oral. To be noted: plasma.
The nature of data set [3]: AUC in rat at 10 mg/kg, iv. The class given is ADME, organism-based. On the set-up: dose 10 mg/kg, route intravenous. The conditions noted are these: plasma.
Data set [4] in a line: Half life in rat. The class given is ADME, organism-based. To be noted: in vivo.
Data set [5] can be described thus: Oral bioavailability in rat. The format is ADME, organism-based. To be noted: in vivo.
A short description of data set [6]: AUC in monkey at 3 mg/kg, po. The class given is ADME, organism-based, Macaca mulatta. On the set-up: dose 3 mg/kg, route oral. To be noted: rhesus monkey, plasma.
Data set [7] in a line: AUC in monkey at 2.2 mg/kg, iv. The format is ADME, organism-based, Macaca mulatta. Also noted: dose 2.2 mg/kg, route intravenous. The conditions noted are these: rhesus monkey, plasma.
Data set [8] is described as follows: Half life in monkey. The conditions noted are these: rhesus monkey, in vivo. The format is ADME, organism-based, Macaca mulatta.
The nature of data set [9]: Oral bioavailability in monkey. To be noted: rhesus monkey, in vivo. The class given is ADME, organism-based, Macaca mulatta.
Data set [10] can be described thus: AUC in dog at 3 mg/kg, po. The class given is ADME, organism-based, Canis lupus familiaris. Also noted: dose 3 mg/kg, route oral. The conditions noted are these: plasma. The gist of the method: (§1)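 AUC is given in µM h. Compounds were tested as mixtures of two diastereomers at the P1 α-centre, with the isomer ratio varying slightly by compound.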
The nature of data set [11]: AUC in dog at 2.2 mg/kg, iv. The format is ADME, organism-based, Canis lupus familiaris. Also noted: dose 2.2 mg/kg, route intravenous. The conditions noted are these: plasma. The procedure, abridged:
as §1

The nature of data set [12]: Half life in dog. To be noted: in vivo. The format is ADME, organism-based, Canis lupus familiaris.
Data set [13] can be described thus: Oral bioavailability in dog. The conditions noted are these: in vivo. The class given is ADME, organism-based, Canis lupus familiaris.
The nature of data set [14]: AUC in monkey at 1.5 mg/kg, po. The class given is ADME, organism-based, Macaca mulatta. On the set-up: dose 1.5 mg/kg, route oral. The conditions noted are these: rhesus monkey, plasma. The gist of the method: as §1
Data set [15] can be described thus: AUC in monkey at 0.6 mg/kg, iv. The format is ADME, organism-based, Macaca mulatta. On the set-up: dose 0.6 mg/kg, route intravenous. To be noted: rhesus monkey, plasma. The procedure, abridged:
as §1

Data set [16] is described as follows: AUC in dog at 1.5 mg/kg, po. The class given is ADME, organism-based, Canis lupus familiaris. Also noted: dose 1.5 mg/kg, route oral. To be noted: plasma. The procedure, abridged: as §1
Data set [17] can be described thus: AUC in dog at 0.6 mg/kg, iv. Also noted: dose 0.6 mg/kg, route intravenous. The conditions noted are these: plasma. The format is ADME, organism-based, Canis lupus familiaris. The gist of the method: as §1
A short description of data set [18]: AUC in rat at 7.5 mg/kg, po. The class given is ADME, organism-based. Also noted: dose 7.5 mg/kg, route oral. The conditions noted are these: plasma. The procedure, abridged: as §1
The nature of data set [19]: AUC in rat at 6 mg/kg, iv. The class given is ADME, organism-based. Also noted: dose 6 mg/kg, route intravenous. The conditions noted are these: plasma. The gist of the method:
as §1

Molecules are shown by their SMILES. *1 amine or outer side, *2 acyl side, *3 side chain or, on linkers, in order; H or OH if unused. Where a SMILES comes first, the peptide text is derived from it. [ ]: non-standard residue; d: D form. The star is where a group is joined. Pro(3R,4S-CMe2) = CC1(C)[C@@H]2[C@@H](C(=O)O)NC[C@@H]21; Pro(3S,4R-CCl2) = O=C(O)[C@H]1NC[C@H]2[C@@H]1C2(Cl)Cl; X2 = O=C(C(=O)[*:2])C(CC1CCC1)N[*:1]; X1 = O=C(C(=O)[*:2])C(CC1CC1)N[*:1]; X3 = CCCC(N[*:1])C(=O)C(=O)[*:2]; Chg = N[C@H](C(=O)O)C1CCCCC1; Phg = N[C@H](C(=O)O)c1ccccc1; Tle = CC(C)(C)[C@H](N)C(=O)O; Boc = CC(C)(C)OC(=O)*

A word on the Ki: it is a dissociation constant, usually derived from enzyme kinetics or from competition with a known ligand. One may read the EC50 as the concentration that produces a half-maximal response. What is called AUC is concentration integrated over time. A word on the half-life: it is the time needed for the level to fall by half in the phase considered. For orientation: bioavailability means dose-corrected exposure relative to a reference, in per cent.

`CC(C)(C)NC(=O)N[C@H](C(=O)N1C[C@H]2[C@@H]([C@H]1C(=O)NC(CC1CCC1)C(=O)C(N)=O)C2(Cl)Cl)C1CCCCC1` (stereo partly specified): in data set [1], the affinity corresponds to a Ki of 6 nM. In addition, it took 300 nM to reach a half-maximal effect in the data set with Hepatitis C virus (EC50). The compound further had an AUC in data set [2] of 0.32 µM·h.
Regarding `C=CCNC(=O)C(=O)C(CCC)NC(=O)[C@@H]1[C@@H]2[C@H](CN1C(=O)[C@@H](NC(=O)NC(C)(C)C)C1CCCCC1)C2(Cl)Cl` (stereo partly specified), in [1], the affinity corresponds to a Ki of 100 nM.
Take `CC(C)(C)OC(=O)N[C@H](C(=O)N1C[C@H]2[C@@H]([C@H]1C(=O)NC(CC1CCC1)C(=O)C(N)=O)C2(Cl)Cl)C(C)(C)C` (stereo partly specified): affinity in data set [1] was put at a Ki of 9 nM. Also, the midpoint of the response in the data set with Hepatitis C virus, the EC50, lay at 100 nM. In addition, the area under the curve (AUC) in data set [2] was 0.3 µM·h; in data set [3], 2.6 µM·h; in data set [6] it was 0.77 µM·h; in data set [7], 1.2 µM·h; in data set [10] it was 0.61 µM·h; in data set [11], 4.5 µM·h. In addition, the half-life was 336 min in data set [4], 66 min in data set [8] and 378 min in [12]. The bioavailability in [5] was 12%; in data set [9], 50%; in [13], 10%.
`CN(C)C(=O)[C@@H](NC(=O)CNC(=O)C(=O)C(CC1CCC1)NC(=O)[C@@H]1[C@@H]2[C@H](CN1C(=O)[C@@H](NC(=O)OC(C)(C)C)C1CCCCC1)C2(Cl)Cl)c1ccccc1` (stereo partly drawn) (Boc-[Chg][Pro(3S,4R-CCl2)][X2]G[Phg]-NMe2) gave a Ki in [1] of 9 nM.
In the case of `CC(C)(C)OC(=O)N[C@H](C(=O)N1C[C@H]2[C@@H]([C@H]1C(=O)NC(CC1CCC1)C(=O)C(N)=O)C2(Cl)Cl)C1CCCCC1` (stereo partly specified), the inhibition constant (Ki) in [1] was found to be 17 nM. Also, a half-maximal response in the data set on Hepatitis C virus (EC50) required 300 nM. The exposure (AUC) in data set [2] was 2.4 µM·h; in data set [14] it was 0.06 µM·h; in [15], 0.6 µM·h; in data set [16], 0.1 µM·h; in [17], 2 µM·h. Further, the half-life is 114 min in [8] and 282 min in data set [12]. Besides, the bioavailability in [9] was found to be 4%; in data set [13] it was 2%.
In the case of `CC(C)(OC(=O)N[C@H](C(=O)N1C[C@H]2[C@@H]([C@H]1C(=O)NC(CC1CCC1)C(=O)C(N)=O)C2(Cl)Cl)C1CCCCC1)C(F)(F)F` (stereo partly specified), the inhibitory constant (Ki) in data set [1] turned out to be 65 nM.
`CC(C)(C)OC(=O)N[C@H](C(=O)N1C[C@H]2[C@@H]([C@H]1C(=O)NC(CC1CCC1)C(=O)C(N)=O)C2(Cl)Cl)C1Cc2ccccc2C1` (stereo partly specified) yielded a Ki in data set [1] of 60 nM.
As for `NC(=O)C(=O)C(CC1CCC1)NC(=O)[C@@H]1[C@@H]2[C@H](CN1C(=O)[C@@H](NC(=O)OC1CC3CCC1C3)C1CCCCC1)C2(Cl)Cl` (stereo partly specified), affinity in [1] was put at a Ki of 60 nM. In the data set with Hepatitis C virus, this compound yielded a concentration giving a half-maximal response (EC50) of 200 nM. Besides, the AUC in data set [2] came out at 0.75 µM·h.
The compound `CC(C)(C)NC(=O)N[C@H](C(=O)N1C[C@H]2[C@@H]([C@H]1C(=O)NC(CC1CCC1)C(=O)C(N)=O)C2(Cl)Cl)C(C)(C)C` (stereo partly specified) registered a Ki in data set [1] of 7 nM. Besides, the EC50 in the data set with Hepatitis C virus came out at 200 nM. Also, the AUC in data set [18] is 0.12 µM·h; in data set [19], 1.9 µM·h. This compound gave a half-life in [4] of 162 min. Besides, the bioavailability in data set [5] is 5%.
In the case of `NC(=O)C(=O)C(CC1CCC1)NC(=O)[C@@H]1[C@@H]2[C@H](CN1C(=O)[C@@H](NC(=O)NC1CCCCC1)C1CCCCC1)C2(Cl)Cl` (stereo partly specified), the Ki in data set [1] stood at 15 nM.
`C[C@@H](NC(=O)N[C@H](C(=O)N1C[C@H]2[C@@H]([C@H]1C(=O)NC(CC1CCC1)C(=O)C(N)=O)C2(Cl)Cl)C1CCCCC1)C(C)(C)C` (stereo partly specified) returned an inhibition constant Ki in [1] of 10 nM. Besides, in the data set with Hepatitis C virus, the EC50 was 40 nM.
In turn, `C=CCCC(NC(=O)[C@@H]1[C@@H]2[C@H](CN1C(=O)[C@@H](NC(=O)NC(C)(C)C)C1CCCCC1)C2(Cl)Cl)C(=O)C(=O)NCC=C` (stereo partly specified) returned a Ki in data set [1] of 44 nM.
`CCCC(NC(=O)[C@@H]1[C@@H]2[C@H](CN1C(=O)[C@@H](NC(=O)NC(C)(C)C)C1CCCCC1)C2(Cl)Cl)C(=O)C(N)=O` (stereo partly specified) gave a Ki in data set [1] of 20 nM.
Regarding `CN(C)C(=O)[C@@H](NC(=O)CNC(=O)C(=O)C(CC1CC1)NC(=O)[C@@H]1[C@@H]2[C@H](CN1C(=O)[C@@H](NC(=O)OC(C)(C)C)C(C)(C)C)C2(C)C)c1ccccc1` (stereo partly drawn) (Boc-[Tle][Pro(3R,4S-CMe2)][X1]G[Phg]-NMe2), the inhibition constant Ki in [1] is 3.8 nM. Besides, in the data set with Hepatitis C virus, the 50% effective concentration (EC50) stood at 40 nM. Also, the bioavailability in data set [5] stood at 4%; in data set [9], 1%.
In turn, `CC(C)(C)OC(=O)N[C@H](C(=O)N1C[C@H]2[C@@H]([C@H]1C(=O)NC(CC1CC1)C(=O)C(N)=O)C2(Cl)Cl)C1CCCCC1` (stereo partly specified) registered a Ki in data set [1] of 11 nM. Further, the 50% effective concentration (EC50) with Hepatitis C virus is 500 nM. Moreover, the AUC in data set [2] amounted to 2.7 µM·h; in [3] it was 10.7 µM·h; in [6] it was 0.13 µM·h; in [7], 1.2 µM·h; in data set [10] it was 0.07 µM·h; in data set [11] it was 2.6 µM·h. The half-life in [4] was 264 min; in [8] it was 576 min; in [12] it was 960 min. Also, the bioavailability in data set [5] amounted to 26%; in data set [9], 8%; in [13] it was 2%.
In the case of `CCCC(NC(=O)[C@@H]1[C@@H]2[C@H](CN1C(=O)[C@@H](NC(=O)OC(C)(C)C)C1CCCCC1)C2(Cl)Cl)C(=O)C(N)=O` (stereo partly specified), in data set [1], the Ki amounted to 36 nM.
Same read-out and setting: under `CN(C)C(=O)[C@@H](NC(=O)CNC(=O)C(=O)C(CC1CC1)NC(=O)[C@@H]1[C@@H]2[C@H](CN1C(=O)[C@@H](NC(=O)OC(C)(C)C)C1CCCCC1)C2(Cl)Cl)c1ccccc1` (stereo partly drawn) (Boc-[Chg][Pro(3S,4R-CCl2)][X1]G[Phg]-NMe2) stands 7 nM; under `CC(C)(C)NC(=O)N[C@H](C(=O)N1C[C@H]2[C@@H]([C@H]1C(=O)NC(CC1CCC1)C(=O)C(N)=O)C2(Cl)Cl)C1Cc2ccccc2C1` (stereo partly specified), 30 nM.
The same measure, in the same setting: for `C=CCNC(=O)C(=O)C(CCC)NC(=O)[C@@H]1[C@@H]2[C@H](CN1C(=O)[C@@H](NC(=O)OC(C)(C)C)C1CCCCC1)C2(Cl)Cl` (stereo partly specified) the value was 90 nM.
Consider `CC(C)(C)NC(=O)N[C@H](C(=O)N1C[C@H]2[C@@H]([C@H]1C(=O)NC(CC1CCC1)C(=O)C(N)=O)C2(C)C)C(C)(C)C` (stereo partly specified) [BOCEPREVIR], for which the affinity in [1], expressed as Ki, was 14 nM. Moreover, in the data set on Hepatitis C virus, the EC50 turned out to be 200 nM.
With `CCCC(NC(=O)[C@@H]1[C@@H]2[C@H](CN1C(=O)[C@@H](NC(=O)OC(C)(C)C)C1CCCCC1)C2(Cl)Cl)C(=O)C(=O)NCC(=O)N[C@H](C(=O)N(C)C)c1ccccc1` (stereo partly drawn) (Boc-[Chg][Pro(3S,4R-CCl2)][X3]G[Phg]-NMe2), affinity in [1] was put at a Ki of 15 nM.
